Measured values from ChEMBL document CHEMBL2034860, “Cytotoxic heterocyclic triterpenoids derived from betulin and betulinic acid” (Bioorg Med Chem, 2012).
One block for each molecule: values may come before it.

Key:
CCRF-CEM [1] = experiment: Cytotoxicity against human CCRF-CEM cells after 72 hrs by MTT assay; format: functional, cell-based
HCT-116 [2] = experiment: Cytotoxicity against human p53-deficient HCT116 cells after 72 hrs by MTT assay; format: functional, cell-based; settings: HCT-116, 72 h
How it was run: (§1)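 Cells seeded at 2500–30,000 per well according to cell type and pre-incubated 24 h at 37 °C, 5% CO2. Four-fold dilutions of compounds dissolved in 10% DMSO were added at time zero, in quadruplicate, then incubated 72 h. MTT was added for a further 1–4 h and formazan dissolved in 10% aq SDS (pH 5.5) overnight at 37 °C. OD was read at 540 nm. Survival was taken as % of mean control OD, and IC50 was read from dose-response curves.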

[3] = Solubility of the compound in water based media; format: physicochemical; settings: buffer
HCT-116 [4] = experiment: Cytotoxicity against human HCT116 cells after 72 hrs by MTT assay; format: functional, cell-based; settings: HCT-116, 72 h; how it was run: as §1
CCRF-CEM [5] = experiment: Cytotoxicity against human daunorubicine resistant CEM cells after 72 hrs by MTT assay; format: functional, cell-based; how it was run: as §1
BJ = experiment: Cytotoxicity against human BJ cells after 72 hrs by MTT assay; format: cell-based; how it was run: as §1
K562 [6] = experiment: Cytotoxicity against human paclitaxel resistant K562 cells after 72 hrs by MTT assay; format: functional, cell-based; settings: K562, 72 h; how it was run: as §1
K562 [7] = experiment: Cytotoxicity against human K562 cells after 72 hrs by MTT assay; format: functional, cell-based; settings: K562, 72 h; how it was run: as §1
A549 = experiment: Cytotoxicity against human A549 cells after 72 hrs by MTT assay; format: functional, cell-based; settings: A549, 72 h; how it was run: as §1
MRC5 = experiment: Cytotoxicity against human MRC5 cells after 72 hrs by MTT assay; format: cell-based; settings: MRC5, 72 h; how it was run: as §1
[8] = Therapeutic index, ratio of IC50 for human BJ cells to IC50 for paclitaxel-resistant human K562 cells; format: cell-based; settings: BJ cells versus paclitaxel-resistant K562 cells, read-out: Ratio IC50
[9] = Therapeutic index, ratio of IC50 for human BJ cells to IC50 for human K562 cells; format: cell-based; settings: BJ cells versus K562 cells, read-out: Ratio IC50
[10] = Therapeutic index, ratio of IC50 for human MRC5 cells to IC50 for human CCRF-CEM cells; format: cell-based; settings: MRC5 cells versus CCRF-CEM cells, read-out: Ratio IC50
[11] = Therapeutic index, ratio of IC50 for human BJ cells to IC50 for human CCRF-CEM cells; format: cell-based; settings: BJ cells versus CCRF-CEM cells, read-out: Ratio IC50

solubility [3]: Insoluble
SMILES: CC(C)[C@@H]1CC[C@]2(C(=O)O)CC[C@]3(C)[C@H](CC[C@@H]4[C@@]5(C)Cc6c[nH]nc6C(C)(C)[C@@H]5CC[C@]43C)[C@@H]12
IC50 (HCT-116 [2]): 2.8 µM | IC50 (CCRF-CEM [1]): 3 µM | IC50 (HCT-116 [4]): 3.9 µM | IC50 (CCRF-CEM [5]): 8.2 µM | IC50 (BJ): 22.4 µM | IC50 (K562 [6]): 2700 nM | IC50 (K562 [7]): 3500 nM | IC50 (A549): 3.6 µM | IC50 (MRC5): 13.4 µM

solubility [3]: Insoluble
SMILES: CC1(C)CC[C@]23CC[C@]4(C)[C@H](CC[C@@H]5[C@@]6(C)Cc7cnn(-c8ccccc8)c7C(C)(C)[C@@H]6CC[C@]54C)[C@H]2[C@H]1OC3
IC50 (CCRF-CEM [1]): 250 µM

solubility [3]: Insoluble
SMILES: CC(C)[C@@H]1CC[C@]2(C(=O)O)CC[C@]3(C)[C@H](CC[C@@H]4[C@@]5(C)Cc6sc(N)nc6C(C)(C)[C@@H]5CC[C@]43C)[C@@H]12
IC50 (HCT-116 [2]): 4.3 µM | IC50 (CCRF-CEM [1]): 3 µM | IC50 (HCT-116 [4]): 5.1 µM | IC50 (CCRF-CEM [5]): 11.2 µM | IC50 (BJ): 24.9 µM | IC50 (K562 [6]): 6900 nM | IC50 (K562 [7]): 4800 nM | IC50 (A549): 7 µM | IC50 (MRC5): 15.7 µM

solubility [3]: Insoluble
SMILES: CC(C)[C@@H]1CC[C@]2(C(=O)O)CC[C@]3(C)[C@H](CC[C@@H]4[C@@]5(C)Cc6cnn(-c7ccccc7)c6C(C)(C)[C@@H]5CC[C@]43C)[C@@H]12
IC50 (CCRF-CEM [1]): 45 µM

solubility [3]: Insoluble
SMILES: C=C(C)[C@@H]1CC[C@]2(C(=O)O)CC[C@]3(C)[C@H](CC[C@@H]4[C@@]5(C)Cc6c(n[nH]c6O)C(C)(C)C5CC[C@]43C)[C@@H]12 (single isomer, unassigned)
IC50 (CCRF-CEM [1]): 22 µM

solubility [3]: Insoluble
SMILES: CC1(C)CC[C@]23CC[C@]4(C)[C@H](CC[C@@H]5[C@@]6(C)Cc7c(n[nH]c7O)C(C)(C)[C@@H]6CC[C@]54C)[C@H]2[C@H]1OC3
IC50 (CCRF-CEM [1]): 33 µM

solubility [3]: Insoluble
SMILES: CC(C)[C@@H]1CC[C@]2(C(=O)O)CC[C@]3(C)[C@H](CC[C@@H]4[C@@]5(C)Cc6c(n[nH]c6O)C(C)(C)[C@@H]5CC[C@]43C)[C@@H]12
IC50 (CCRF-CEM [1]): 123 µM

solubility [3]: Insoluble
SMILES: CC(C)[C@@H]1CC[C@]2(C(=O)O)CC[C@]3(C)[C@H](CC[C@@H]4[C@@]5(C)Cc6sc(Br)nc6C(C)(C)[C@@H]5CC[C@]43C)[C@@H]12
IC50 (CCRF-CEM [1]): 11 µM

solubility [3]: Insoluble
SMILES: C=C(C)[C@@H]1CC[C@]2(C(=O)O)CC[C@]3(C)[C@H](CC[C@@H]4[C@@]5(C)Cc6cnn(-c7ccccc7)c6C(C)(C)[C@@H]5CC[C@]43C)[C@@H]12
IC50 (CCRF-CEM [1]): 31 µM

solubility [3]: Insoluble
SMILES: CC1(C)CC[C@]23CC[C@]4(C)[C@H](CC[C@@H]5[C@@]6(C)Cc7cnoc7C(C)(C)[C@@H]6CC[C@]54C)[C@H]2[C@H]1OC3
IC50 (CCRF-CEM [1]): > 250 µM

solubility [3]: Insoluble
SMILES: CC1(C)CC[C@]23CC[C@]4(C)[C@H](CC[C@@H]5[C@@]6(C)Cc7c[nH]nc7C(C)(C)[C@@H]6CC[C@]54C)[C@H]2[C@H]1OC3
IC50 (CCRF-CEM [1]): 210 µM

solubility [3]: Insoluble
SMILES: CC1(C)CC[C@]23CC[C@]4(C)[C@H](CC[C@@H]5[C@@]6(C)Cc7conc7C(C)(C)[C@@H]6CC[C@]54C)[C@H]2[C@H]1OC3
IC50 (CCRF-CEM [1]): > 250 µM

Continued, molecule first:

SMILES: CC1(C)CC[C@]23CC[C@]4(C)[C@H](CC[C@@H]5[C@@]6(C)C=C(N7CCOCC7)C(=O)C(C)(C)[C@@H]6CC[C@]54C)[C@H]2[C@H]1OC3
IC50 (CCRF-CEM [1]): 226 µM

SMILES: C=C(C)[C@@H]1CC[C@]2(C(=O)O)CC[C@]3(C)[C@H](CC[C@@H]4[C@@]5(C)CC(C(=O)OCC)=C(O)C(C)(C)[C@@H]5CC[C@]43C)[C@@H]12
IC50 (CCRF-CEM [1]): 161 µM

SMILES: CC1(C)CC[C@]23CC[C@]4(C)[C@H](CC[C@@H]5[C@@]6(C)C=C(O)C(=O)C(C)(C)[C@@H]6CC[C@]54C)[C@H]2[C@H]1OC3
IC50 (CCRF-CEM [1]): 25 µM

SMILES: CC(C)[C@@H]1CC[C@]2(C(=O)O)CC[C@]3(C)[C@H](CC[C@@H]4[C@@]5(C)CC(Br)C(=O)C(C)(C)[C@@H]5CC[C@]43C)[C@@H]12 (mixture of isomers)
IC50 (HCT-116 [2]): 4.1 µM | IC50 (CCRF-CEM [1]): 1 µM | IC50 (HCT-116 [4]): 4.3 µM | IC50 (CCRF-CEM [5]): 11.4 µM | IC50 (BJ): 17.8 µM | selectivity ratio [8]: > 10 | selectivity ratio [9]: > 10 | IC50 (K562 [6]): 1700 nM | selectivity ratio [10]: > 10 | IC50 (K562 [7]): 1600 nM | IC50 (A549): 11.9 µM | selectivity ratio [11]: > 10 | IC50 (MRC5): 14.6 µM

SMILES: CC1(C)CC[C@]23CC[C@]4(C)[C@H](CC[C@@H]5[C@@]6(C)Cc7sc(N)nc7C(C)(C)[C@@H]6CC[C@]54C)[C@H]2[C@H]1OC3
IC50 (CCRF-CEM [1]): 85 µM | solubility [3]: Insoluble

SMILES: C=C(C)[C@@H]1CC[C@]2(C(=O)O)CC[C@]3(C)[C@H](CC[C@@H]4[C@@]5(C)C/C(=C/O)C(=O)C(C)(C)[C@@H]5CC[C@]43C)[C@@H]12
IC50 (HCT-116 [2]): 13.7 µM | IC50 (CCRF-CEM [1]): 4 µM | IC50 (HCT-116 [4]): 12.1 µM | IC50 (CCRF-CEM [5]): 29.6 µM | IC50 (BJ): 55.5 µM | selectivity ratio [8]: 4.4 | selectivity ratio [9]: 6.6 | IC50 (K562 [6]): 12700 nM | selectivity ratio [10]: 8.5 | IC50 (K562 [7]): 8400 nM | IC50 (A549): 17.6 µM | selectivity ratio [11]: > 10 | IC50 (MRC5): 29.9 µM

SMILES: CCOC(=O)C1=C(O)C(C)(C)[C@@H]2CC[C@]3(C)[C@H](CC[C@@H]4[C@H]5[C@H](C(C)C)CC[C@]5(C(=O)O)CC[C@]43C)[C@@]2(C)C1
IC50 (CCRF-CEM [1]): 142 µM

SMILES: CC1(C)CC[C@]23CC[C@]4(C)[C@H](CC[C@@H]5[C@@]6(C)Cc7sc(Br)nc7C(C)(C)[C@@H]6CC[C@]54C)[C@H]2[C@H]1OC3
IC50 (CCRF-CEM [1]): 150 µM | solubility [3]: Insoluble

SMILES: CC(C)[C@@H]1CC[C@]2(C(=O)O)CC[C@]3(C)[C@H](CC[C@@H]4[C@@]5(C)C/C(=C/O)C(=O)C(C)(C)[C@@H]5CC[C@]43C)[C@@H]12
IC50 (CCRF-CEM [1]): 61 µM

SMILES: CC1(C)CC[C@]23CC[C@]4(C)[C@H](CC[C@@H]5[C@@]6(C)CC(Br)C(=O)C(C)(C)[C@@H]6CC[C@]54C)[C@H]2[C@H]1OC3 (mixture of isomers)
IC50 (CCRF-CEM [1]): > 250 µM

SMILES: CC1(C)CC[C@]23CC[C@]4(C)[C@H](CC[C@@H]5[C@@]6(C)C/C(=C/O)C(=O)C(C)(C)[C@@H]6CC[C@]54C)[C@H]2[C@H]1OC3
IC50 (CCRF-CEM [1]): > 250 µM

SMILES: CCOC(=O)C1=C(O)C(C)(C)[C@@H]2CC[C@]3(C)[C@H](CC[C@@H]4[C@H]5[C@H]6OC[C@@]5(CCC6(C)C)CC[C@]43C)[C@@]2(C)C1
IC50 (CCRF-CEM [1]): > 250 µM

SMILES: CC(C)[C@@H]1CC[C@]2(C(=O)O)CC[C@]3(C)[C@H](CC[C@@H]4[C@@]5(C)CCC(=O)C(C)(C)[C@@H]5CC[C@]43C)[C@@H]12 [DIHYDROBETULONIC ACID]
IC50 (HCT-116 [2]): 6.1 µM | IC50 (CCRF-CEM [1]): 4 µM | IC50 (HCT-116 [4]): 4.1 µM | IC50 (CCRF-CEM [5]): 9.4 µM | IC50 (BJ): 22.6 µM | IC50 (K562 [6]): 4000 nM | IC50 (K562 [7]): 2500 nM | IC50 (A549): 5.9 µM | IC50 (MRC5): 11.7 µM

SMILES: C=C(C)[C@@H]1CC[C@]2(C(=O)O)CC[C@]3(C)[C@H](CC[C@@H]4[C@@]5(C)Cc6c[nH]nc6C(C)(C)[C@@H]5CC[C@]43C)[C@@H]12
IC50 (HCT-116 [2]): 3.3 µM | IC50 (CCRF-CEM [1]): 3 µM | solubility [3]: Insoluble | IC50 (HCT-116 [4]): 4.5 µM | IC50 (CCRF-CEM [5]): 10.4 µM | IC50 (BJ): 35.8 µM | IC50 (K562 [6]): 3000 nM | IC50 (K562 [7]): 2600 nM | IC50 (A549): 5.2 µM | IC50 (MRC5): 14.1 µM

SMILES: CC(C)[C@@H]1CC[C@]2(C(=O)O)CC[C@]3(C)[C@H](CC[C@@H]4[C@@]5(C)CC(Br)(Br)C(=O)C(C)(C)[C@@H]5CC[C@]43C)[C@@H]12
IC50 (HCT-116 [2]): 2.6 µM | IC50 (CCRF-CEM [1]): 1 µM | IC50 (HCT-116 [4]): 2.4 µM | IC50 (CCRF-CEM [5]): 7 µM | IC50 (BJ): 13.3 µM | selectivity ratio [8]: > 10 | selectivity ratio [9]: > 10 | IC50 (K562 [6]): 1100 nM | selectivity ratio [10]: 8 | IC50 (K562 [7]): 900 nM | IC50 (A549): 8.4 µM | selectivity ratio [11]: > 10 | IC50 (MRC5): 8 µM

SMILES: CC1(C)CC[C@]23CC[C@]4(C)[C@H](CC[C@@H]5[C@@]6(C)CC(Br)(Br)C(=O)C(C)(C)[C@@H]6CC[C@]54C)[C@H]2[C@H]1OC3
IC50 (CCRF-CEM [1]): > 250 µM
